Test results as given in ChEMBL document CHEMBL1145150, “Synthesis and biological activity of nitronyl nitroxide containing peptides” (J Med Chem, 2005).
pEC50: −log10 of the molar value. Residues, ends and D or L forms follow the SMILES beside them. *: point of attachment. X1 = CC1(C)N(O)C(c2ccc(OCC(=O)*)cc2)=[N+]([O-])C1(C)C

How the values were obtained:
Rattus norvegicus [1] = organism: Rattus norvegicus; test: Concentration of compound (1 uM) required to inhibit acetylcholine-induced vasorelaxation of rat aortic strip relative to control; format: functional, Aorta
PC-12 [2] = test: Free radical scavenging activity of compound (12.5 uM) evaluated against OH in PC12 cells; format: functional, cell-based; settings: Rattus norvegicus
Procedure, shortened: (§1)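 PC12 cells were grown in DMEM with 10% heat-inactivated horse serum, 5% FBS and 1.0 mM pyruvate at 37 °C and 5% CO₂. Cells were seeded at 20 000/well on poly-L-lysine and attached 24 h, then pretreated 1 h with 12.5–200 µM compound. Insults were: NO, 2 mM nitroprusside for 2 h, then 14 h in fresh medium; H₂O₂, 1 mM for 1 h; OH, 1 mM H₂O₂/30 µM Fe(II) for 1 h. Survival was read by MTT.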

Oryctolagus cuniculus [3] = organism: Oryctolagus cuniculus; test: Fibrinolytic activity (0.8 ug) determined in fibrinogen-agarose mixture coagulated with […] of thrombin; format: functional
Procedure, shortened: (§2)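 Plates were cast from equal volumes of 0.3% rabbit fibrinogen and 0.95% agarose, both in 50 mM sodium barbiturate buffer (pH 7.8), clotted with thrombin (100 IU/mL) and held 30 min at 4 °C. Wells 5 mm across were punched and loaded with 30 µL of saline, urokinase or test agent. Fibrinolysis was expressed as lysis area.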

PC-12 [4] = test: Free radical scavenging activity of compound (12.5 uM) evaluated against hydrogen peroxide in PC12 cells; format: functional, cell-based; settings: Rattus norvegicus; procedure, shortened: as §1
PC-12 [5] = test: Free radical scavenging activity of compound (12.5 uM) evaluated against nitric oxide in PC12 cells; format: functional, cell-based; settings: Rattus norvegicus; procedure, shortened: as §1
Rattus norvegicus [6] = test: Thrombolytic activity (10.0 umol/kg) expressed as the reduction of thrombus mass determined in male wistar rats; format: functional
Procedure, shortened: (§3)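 Male Wistar rats (200–300 g) were anesthetized with pentobarbital sodium (80.0 mg/kg i.p.). A steel helix was left for 15 min in 1.0 mL of carotid blood, then weighed. It was placed in a heparin-filled (50 IU/mL) polyethylene shunt into the left jugular vein. Heparin and then the test agent were injected through the shunt. Blood circulated 90 min, the helix was reweighed, and thrombus mass reduction was recorded (ANOVA).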

Oryctolagus cuniculus [7] = organism: Oryctolagus cuniculus; test: Effect (0.8 ug) on euglobulin clot lysis time determined using rabbit euglobulin; format: functional
Procedure, shortened: (§4)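 Rabbit plasma was diluted 1:20 in distilled water and precipitated at pH 5.7 with 0.25% acetic acid for 30 min at 4 °C. It was spun at 2000g for 15 min, and the euglobulin pellet was resuspended to the original plasma volume in 50 mM sodium barbiturate buffer (pH 7.8; 1.66 mM CaCl₂, 0.68 mM MgCl₂, 93.96 mM NaCl). Saline, urokinase or test agent was added to the clots, and time to clot lysis was read in a microplate.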

Rattus norvegicus [8] = organism: Rattus norvegicus; test: Concentration of compound (1 umol/L) required to inhibit acetylcholine-induced vasorelaxation of rat aortic strip relative to control; format: functional, Aorta
Oryctolagus cuniculus [9] = organism: Oryctolagus cuniculus; test: Effect (1.4 ug) on euglobulin clot lysis time determined using rabbit euglobulin; format: functional; procedure, shortened: as §4
Oryctolagus cuniculus [10] = organism: Oryctolagus cuniculus; test: Fibrinolytic activity (1.4 ug) determined in fibrinogen-agarose mixture coagulated with […] of thrombin; format: functional; procedure, shortened: as §2
Oryctolagus cuniculus [11] = organism: Oryctolagus cuniculus; test: Effect (1.3 ug) on euglobulin clot lysis time determined using rabbit euglobulin; format: functional; procedure, shortened: as §4
Oryctolagus cuniculus [12] = organism: Oryctolagus cuniculus; test: Fibrinolytic activity (1.3 ug) determined in fibrinogen-agarose mixture coagulated with […] of thrombin; format: functional; procedure, shortened: as §2
Oryctolagus cuniculus [13] = organism: Oryctolagus cuniculus; test: Fibrinolytic activity (1.5 ug) determined in fibrinogen-agarose mixture coagulated with […] of thrombin; format: functional; procedure, shortened: as §2
Oryctolagus cuniculus [14] = organism: Oryctolagus cuniculus; test: Effect (1.5 ug) on euglobulin clot lysis time determined using rabbit euglobulin; format: functional; procedure, shortened: as §4
Oryctolagus cuniculus [15] = organism: Oryctolagus cuniculus; test: Effect (2.2 ug) on euglobulin clot lysis time determined using rabbit euglobulin; format: functional; procedure, shortened: as §4
Rattus norvegicus [16] = organism: Rattus norvegicus; test: Concentration of compound (0.01 umol/L) required to inhibit acetylcholine-induced vasorelaxation of rat aortic strip relative to control; format: functional, Aorta
Rattus norvegicus [17] = test: Thrombolytic activity (5.0 umol/kg) expressed as the reduction of thrombus mass determined in male wistar rats; format: functional; procedure, shortened: as §3
Oryctolagus cuniculus [18] = organism: Oryctolagus cuniculus; test: Effect (0.6 ug) on euglobulin clot lysis time determined using rabbit euglobulin; format: functional; procedure, shortened: as §4
Rattus norvegicus [19] = test: Thrombolytic activity (15.0 umol/kg) expressed as the reduction of thrombus mass determined in male wistar rats; format: functional; procedure, shortened: as §3
Oryctolagus cuniculus [20] = organism: Oryctolagus cuniculus; test: Fibrinolytic activity (0.4 ug) determined in fibrinogen-agarose mixture coagulated with […] of thrombin; format: functional; procedure, shortened: as §2
PC-12 [21] = test: Free radical scavenging activity of compound (25 uM) evaluated against […] in PC12 cells; format: functional, cell-based; settings: Rattus norvegicus
PC-12 [22] = test: Free radical scavenging activity of compound (25 uM) evaluated against hydrogen peroxide in PC12 cells; format: functional, cell-based; settings: Rattus norvegicus; procedure, shortened: as §1
Oryctolagus cuniculus [23] = organism: Oryctolagus cuniculus; test: Fibrinolytic activity (0.2 ug) determined in fibrinogen-agarose mixture coagulated with […] of thrombin; format: functional; procedure, shortened: as §2
PC-12 [24] = test: Free radical scavenging activity of compound (25 uM) evaluated against OH in PC12 cells; format: functional, cell-based; settings: Rattus norvegicus; procedure, shortened: as §1
Oryctolagus cuniculus [25] = organism: Oryctolagus cuniculus; test: Effect (1.1 ug) on euglobulin clot lysis time determined using rabbit euglobulin; format: functional; procedure, shortened: as §4
Rattus norvegicus [26] = organism: Rattus norvegicus; test: Concentration of compound (0.1 umol/L) required to inhibit acetylcholine-induced vasorelaxation of rat aortic strip relative to control; format: functional, Aorta
Oryctolagus cuniculus [27] = organism: Oryctolagus cuniculus; test: Fibrinolytic activity (0.7 ug) determined in fibrinogen-agarose mixture coagulated with […] of thrombin; format: functional; procedure, shortened: as §2
PC-12 [28] = test: Free radical scavenging activity of compound (50 uM) evaluated against hydrogen peroxide in PC12 cells; format: functional, cell-based; settings: Rattus norvegicus; procedure, shortened: as §1
PC-12 [29] = test: Free radical scavenging activity of compound (50 uM) evaluated against […] in PC12 cells; format: functional, cell-based; settings: Rattus norvegicus
Oryctolagus cuniculus [30] = organism: Oryctolagus cuniculus; test: Effect (2.1 ug) on euglobulin clot lysis time determined using rabbit euglobulin; format: functional; procedure, shortened: as §4
PC-12 [31] = test: Free radical scavenging activity of compound (50 uM) evaluated against OH in PC12 cells; format: functional, cell-based; settings: Rattus norvegicus; procedure, shortened: as §1
PC-12 [32] = test: Free radical scavenging activity of compound (200 uM) evaluated against […] in PC12 cells; format: functional, cell-based; settings: Rattus norvegicus
PC-12 [33] = test: Free radical scavenging activity of compound (200 uM) evaluated against hydrogen peroxide in PC12 cells; format: functional, cell-based; settings: Rattus norvegicus; procedure, shortened: as §1
Rattus norvegicus [34] = test: Thrombolytic activity (10 umol/kg) expressed as the reduction of thrombus mass determined in male wistar rats; format: functional; procedure, shortened: as §3
Oryctolagus cuniculus [35] = organism: Oryctolagus cuniculus; test: Effect (2.3 ug) on euglobulin clot lysis time determined using rabbit euglobulin; format: functional; procedure, shortened: as §4
PC-12 [36] = test: Free radical scavenging activity of compound (200 uM) evaluated against OH in PC12 cells; format: functional, cell-based; settings: Rattus norvegicus; procedure, shortened: as §1
Rattus norvegicus [37] = test: Thrombolytic activity (5 umol/kg) expressed as the reduction of thrombus mass determined in male wistar rats; format: functional; procedure, shortened: as §3
Rattus norvegicus [38] = test: Thrombolytic activity (1 umol/kg) expressed as the reduction of thrombus mass determined in male wistar rats; format: functional; procedure, shortened: as §3
Oryctolagus cuniculus [39] = organism: Oryctolagus cuniculus; test: Fibrinolytic activity (5 IU)) determined in fibrinogen-agarose mixture coagulated with […] of thrombin; format: functional; procedure, shortened: as §2
Rattus norvegicus [40] = test: Thrombolytic activity (20 000 IU/kg) expressed as the reduction of thrombus mass determined in male wistar rats; format: functional, organism-based; procedure, shortened: as §3
Oryctolagus cuniculus [41] = organism: Oryctolagus cuniculus; test: Effect (5 IU) on euglobulin clot lysis time determined using rabbit euglobulin; format: functional; procedure, shortened: as §4

CC1(C)N(O)C(c2ccc(OCC(=O)O)cc2)=[N+]([O-])C1(C)C
Inhibition (Rattus norvegicus [1]): 99.2% | pEC50 (PC-12 [2]): 4.00 | Lysis area (Oryctolagus cuniculus [3]): 23.96 mm.mm | pEC50 (PC-12 [4]): 4.52 | pEC50 (PC-12 [5]): 4.04 | Reduction (Rattus norvegicus [6]): 15.89 mg | ECLT (Oryctolagus cuniculus [7]): 218.56 min

C[C@H](N)C(=O)N[C@@H](CCCN=C(N)N)C(=O)N1CCC[C@H]1C(=O)N[C@@H](C)C(=O)N[C@@H](CCCCN)C(=O)O (H-ARPAK-OH)
Inhibition (Rattus norvegicus [8]): 9.5% | ECLT (Oryctolagus cuniculus [9]): 96.38 min | Reduction (Rattus norvegicus [6]): 18.54 mg | Lysis area (Oryctolagus cuniculus [10]): 212.78 mm.mm

C[C@H](NC(=O)[C@@H]1CCCN1C(=O)[C@H](CCCN=C(N)N)NC(=O)CN)C(=O)N[C@@H](CCCCN)C(=O)O (H-GRPAK-OH)
Inhibition (Rattus norvegicus [8]): 9.2% | ECLT (Oryctolagus cuniculus [11]): 91.09 min | Lysis area (Oryctolagus cuniculus [12]): 230.54 mm.mm | Reduction (Rattus norvegicus [6]): 25.82 mg

C[C@H](NC(=O)[C@@H]1CCCN1C(=O)[C@H](CCCN=C(N)N)NC(=O)[C@@H](N)CCC(N)=O)C(=O)N[C@@H](CCCCN)C(=O)O (H-QRPAK-OH)
Lysis area (Oryctolagus cuniculus [13]): 223.99 mm.mm | Inhibition (Rattus norvegicus [8]): 8.9% | ECLT (Oryctolagus cuniculus [14]): 93.01 min | Reduction (Rattus norvegicus [6]): 21.17 mg

C[C@H](NC(=O)COc1ccc(C2=[N+]([O-])C(C)(C)C(C)(C)N2O)cc1)C(=O)N[C@@H](CCCN=C(N)N)C(=O)N1CCC[C@H]1C(=O)N[C@@H](C)C(=O)N[C@@H](CCCCN)C(=O)O (X1-ARPAK-OH)
ECLT (Oryctolagus cuniculus [15]): 104.12 min | Inhibition (Rattus norvegicus [16]): 66.8% | Inhibition (Rattus norvegicus [8]): 92.9% | Reduction (Rattus norvegicus [17]): 16.27 mg | Lysis area (Oryctolagus cuniculus [3]): 215.23 mm.mm | ECLT (Oryctolagus cuniculus [18]): 145.61 min | Reduction (Rattus norvegicus [19]): 26.88 mg | Lysis area (Oryctolagus cuniculus [20]): 194.54 mm.mm | pEC50 (PC-12 [21]): 4.05 | Reduction (Rattus norvegicus [6]): 19.91 mg | pEC50 (PC-12 [22]): 4.55 | Lysis area (Oryctolagus cuniculus [23]): 172.33 mm.mm | pEC50 (PC-12 [24]): 4.01 | ECLT (Oryctolagus cuniculus [25]): 123.32 min | Inhibition (Rattus norvegicus [26]): 78.6%

C[C@H](NC(=O)[C@@H]1CCCN1C(=O)[C@H](CCCN=C(N)N)NC(=O)CNC(=O)COc1ccc(C2=[N+]([O-])C(C)(C)C(C)(C)N2O)cc1)C(=O)N[C@@H](CCCCN)C(=O)O (X1-GRPAK-OH)
Lysis area (Oryctolagus cuniculus [27]): 217.35 mm.mm | Inhibition (Rattus norvegicus [16]): 69.3% | Inhibition (Rattus norvegicus [8]): 96% | pEC50 (PC-12 [28]): 4.60 | Reduction (Rattus norvegicus [17]): 16.34 mg | pEC50 (PC-12 [29]): 4.03 | ECLT (Oryctolagus cuniculus [18]): 147.22 min | ECLT (Oryctolagus cuniculus [30]): 105.01 min | Reduction (Rattus norvegicus [19]): 26.64 mg | pEC50 (PC-12 [31]): 4.02 | Lysis area (Oryctolagus cuniculus [20]): 196.87 mm.mm | Reduction (Rattus norvegicus [6]): 19.7 mg | Lysis area (Oryctolagus cuniculus [23]): 175.04 mm.mm | ECLT (Oryctolagus cuniculus [25]): 126.51 min | Inhibition (Rattus norvegicus [26]): 80.9%

C[C@H](NC(=O)[C@@H]1CCCN1C(=O)[C@H](CCCN=C(N)N)NC(=O)[C@H](CCC(N)=O)NC(=O)COc1ccc(C2=[N+]([O-])C(C)(C)C(C)(C)N2O)cc1)C(=O)N[C@@H](CCCCN)C(=O)O (X1-QRPAK-OH)
Inhibition (Rattus norvegicus [16]): 68.3% | Inhibition (Rattus norvegicus [8]): 95.6% | pEC50 (PC-12 [32]): 4.04 | Lysis area (Oryctolagus cuniculus [3]): 230.15 mm.mm | ECLT (Oryctolagus cuniculus [18]): 136 min | pEC50 (PC-12 [33]): 4.13 | Reduction (Rattus norvegicus [34]): 28.85 mg | Lysis area (Oryctolagus cuniculus [20]): 215.12 mm.mm | ECLT (Oryctolagus cuniculus [35]): 100.09 min | pEC50 (PC-12 [36]): 4.03 | Reduction (Rattus norvegicus [37]): 20.43 mg | Reduction (Rattus norvegicus [38]): 16.4 mg | Lysis area (Oryctolagus cuniculus [23]): 195.38 mm.mm | ECLT (Oryctolagus cuniculus [25]): 117.96 min | Inhibition (Rattus norvegicus [26]): 80.1%

UROKINASE
Lysis area (Oryctolagus cuniculus [39]): 224 mm.mm | Reduction (Rattus norvegicus [40]): 25.4 mg | ECLT (Oryctolagus cuniculus [41]): 126 min
